Assay outcomes (PubChem BioAssay)
PAFAH2 FP inh – inhibitors of human PAFAH2; Q99487; recombinant PAFAH2, FP-rhodamine activity probe, fluorescence polarization; inhibition, % at 3.39 µM; hit rate 0.99% among 340,000;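 active = inhibition above the mean over all tested compounds plus 3 SD, cut at about 30% in these data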;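 also: inhibitors block probe labeling of enzyme so polarization drops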
ARFGAP1 inhibitor – rat ARFGAP1 inhibition; Arfgap1-stimulated ARF1 GTP hydrolysis, GDP FP detection; hit rate 0.26% among 360,000; inhibition, % at 16.5 µM;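 active = inhibition above a per-plate limit, mean inhibition of low control wells plus 3 SD, cut at about 25% in these data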
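Material – truncated rat Arfgap1 GAP domain · Buffer or medium – HEPES-based buffer, pH 7.5 · Reagent – human ARF1(Δ1-17)-GTP substrate · Dosing – 16.5 µM single point, 1.26% DMSO · Schedule – GTP hydrolysis reaction 2 h at 25 °C · Technique – GDP detection by fluorescence polarization · Benchmarks – No-Arfgap1 wells (100%) versus DMSO full-reaction wells (0%) · Repeats – single replicate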
ASAP1 inh – inhibitors of human ASAP1 ArfGAP activity; inhibition, % at 16.5 µM; ASAP1-stimulated ARF1 GTP hydrolysis, GDP FP detection; hit rate 0.19% among 360,000; in the data active = inhibition above about 25%
PAFAH1B2 inh – blocks human PAF acetylhydrolase 1b catalytic subunit 2. P68402. recombinant PAFAH1B2, FP-rhodamine activity probe, fluorescence polarization. inhibition, % at 3.39 µM. hit rate 1.2% among 340,000. AID 492953;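 active = inhibition above the mean of all tested compounds plus 3 SD, cut at about 24% in these data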
pPAFAH inh – pPAFAH (human) enzyme inhibition; Q13093; recombinant pPAFAH, FP-rhodamine probe fluorescence polarization; inhibition, % at 3.39 µM; hit rate 1.5% among 330,000;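 active = inhibition above the mean inhibition across the screen plus 3 SD, cut at about 25% in these data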;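 also: inhibitors block binding of the rhodamine activity-based probe so polarization drops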
Target sequence (Q13093 whole entry, looked up): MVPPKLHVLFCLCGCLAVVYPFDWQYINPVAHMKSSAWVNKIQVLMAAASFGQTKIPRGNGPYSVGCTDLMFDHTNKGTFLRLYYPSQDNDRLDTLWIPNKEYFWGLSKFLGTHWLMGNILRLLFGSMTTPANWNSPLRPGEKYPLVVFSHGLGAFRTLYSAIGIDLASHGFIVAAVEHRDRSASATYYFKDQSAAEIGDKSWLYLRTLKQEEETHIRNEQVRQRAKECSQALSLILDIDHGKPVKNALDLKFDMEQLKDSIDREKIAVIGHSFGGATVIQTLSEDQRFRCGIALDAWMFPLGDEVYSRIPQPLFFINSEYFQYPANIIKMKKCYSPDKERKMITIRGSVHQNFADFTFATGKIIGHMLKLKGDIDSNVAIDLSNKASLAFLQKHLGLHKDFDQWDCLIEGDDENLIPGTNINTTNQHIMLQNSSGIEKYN
PAFAH1B3 FP inh – inhibitors of human PAFAH1B3. inhibition, % at 3.39 µM. hit rate 0.28% among 340,000. AID 492972. Q15102. recombinant PAFAH1B3, FP-rhodamine probe, fluorescence polarization;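 active = inhibition above the screen-wide average of all tested compounds plus 3 SD, cut at about 25% in these data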
Each line names hits and unclear results; the compound was inactive in the other large screens. The list is not random: actives were taken first. Their share in the collection is about 2.7%.

COc1ccc(NC(=O)c2cccc(S(=O)(=O)N3CCCCCC3)c2)cc1	none
S=c1[nH]nc(Cc2ccccc2)n1-c1cccc2ccccc12	PAFAH1B2 inh 28
C/C(=N\Nc1ccc(Cl)c(C(=O)O)c1)c1ccc(Br)s1	pPAFAH inh 26.9
Cc1ccc(NS(=O)(=O)c2ccc(C(=O)NCC(c3ccco3)N3CCCCC3)cc2)cc1 (stereo not given)	pPAFAH inh 29.5
OC1(c2ccc(Cl)cc2)CCN(Cc2cn[nH]c2-c2ccccc2)CC1	none
O=C(COC(=O)/C=C/c1ccc(Cl)cc1Cl)NCC1CCCO1 (stereo not given)	pPAFAH inh 26.8
CC(C)C(C(=O)Nc1nccs1)c1ccc(Cl)cc1 (stereo not given)	PAFAH1B2 inh 36.4
Cc1[nH]c2c(C)cccc2c1CC(=O)O	none
CCn1c2ccccc2c2cc(NC(=O)c3ccccc3-c3ccccc3C(=O)O)ccc21	pPAFAH inh 33
O=C(NCc1ccncc1)Nc1ccccc1	none
CC(C)c1onc(C(=O)N2CCC(C(N)=O)CC2)c1[N+](=O)[O-]	none
COCCN1CCCc2nc(-c3ccc(Br)cc3)ccc21	none (no result: PAFAH2 FP inh, PAFAH1B2 inh, pPAFAH inh, PAFAH1B3 FP inh)
C/C(=N\NC(=O)CNc1ccccc1)c1ccccc1	none
Cc1cccc2c(N=O)c(O)[nH]c12	PAFAH1B2 inh 30.2, pPAFAH inh 31.4, PAFAH1B3 FP inh 53.4
COc1ccc(CCN2CCC(CN3C(=S)NC[C@@H]3Cc3ccccc3)CC2)cc1OC	none (no result: PAFAH2 FP inh, PAFAH1B2 inh, pPAFAH inh, PAFAH1B3 FP inh)
CCc1cccc(Nc2cnn(C34C[C@@H]5C[C@@H](CC(CC(=O)O)(C5)C3)C4)c(=O)c2Cl)c1	PAFAH1B2 inh 32
Cc1ccc(C)c(OCc2cc(C(=O)N(C)Cc3nccs3)no2)c1	none
CC(=O)Oc1ccc2c(=O)c(Oc3ccccc3)coc2c1OC(C)=O	PAFAH2 FP inh 46.1, pPAFAH inh 31.1
O=C(O)CCCCCCCCCCCc1ccccc1	PAFAH1B2 inh 55, pPAFAH inh 25
COc1ccc(-n2c(SCC(=O)NCC3CCCO3)nc3ccccc32)cc1 (stereo not given)	pPAFAH inh 25.9
CCOc1ccc(NC(=O)Nc2cc(C(=O)O)ccc2N2CC3CC(C2)c2cccc(=O)n2C3)cc1 (stereo not given)	pPAFAH inh 30.4
COCCN1Cc2cc(C(=O)OC)c3c(c2C1=O)c1ccccc1n3S(=O)(=O)c1ccc(OC)cc1	none (no result: PAFAH2 FP inh, PAFAH1B2 inh, pPAFAH inh, PAFAH1B3 FP inh)
CSc1ccc(S(=O)(=O)NC(C)c2ccccc2)cc1 (stereo not given)	none (no result: PAFAH2 FP inh, PAFAH1B2 inh, PAFAH1B3 FP inh)
O=C(O)CCc1ccc(S(=O)(=O)Nc2cc(C(F)(F)F)ccc2N2CCCC2)cc1	PAFAH1B2 inh 30 (no result: pPAFAH inh)
COCCN1Cc2cc3cc(C)ccc3nc2SC1=Nc1ccc(OC)cc1	none
COC(=O)C1=C(C)N(Cc2cccc(C(F)(F)F)c2)C(=NCc2ccc3c(c2)OCO3)NC1c1ccc(Cl)cc1 (stereo not given)	none (no result: PAFAH2 FP inh, PAFAH1B2 inh, pPAFAH inh, PAFAH1B3 FP inh)
O=C(CSCc1ccc(Cl)cc1)Nc1nccs1	PAFAH1B2 inh 27.7
C/C(=N\NC(=O)c1ccc(Cl)c(Cl)c1)c1ccc(Br)s1	none
c1ccc(Cc2cnc(N3CCN(Cc4cccc(-c5ccsc5)n4)CC3)nc2)cc1	none (no result: PAFAH2 FP inh, PAFAH1B2 inh, pPAFAH inh, PAFAH1B3 FP inh)
C/C(=N\NC(=O)c1ccc(Br)cc1)C1C(=O)c2ccccc2C1=O	pPAFAH inh 25.2, PAFAH1B3 FP inh 29.3
O=[N+]([O-])/C(C(Cl)=C(Cl)Cl)=C(/NC1CC1)Sc1ccccc1	none
O=C(O)CC/C(=N/NC(=O)CNC(=O)Cc1ccc(Cl)cc1)c1ccccc1	PAFAH1B2 inh 24
CCN=C1NC(c2ccc(Cl)cc2)C(C(=O)OC)=C(C)N1Cc1cccc(C(F)(F)F)c1 (stereo not given)	none (no result: PAFAH2 FP inh, PAFAH1B2 inh, pPAFAH inh, PAFAH1B3 FP inh)
